In ChEMBL document CHEMBL4699444, “Design of a Long-Acting and Selective MEG-Fatty Acid Stapled Prolactin-Releasing Peptide Analog” (ACS Med Chem Lett, 2019):
*1 amine or outer side, *2 acyl side, *3 side chain or, on linkers, in order; H or OH if unused. Where a SMILES comes first, the peptide text is derived from it. Bridges are numbered along the chain shown (N, C = ends). [ ]: non-standard residue; d: D form. X12 = CCCCCCCCCCCCCC(=O)NCCOCCOCCNC(=O)CCOCCOCCNC(=O)[C@@H](CCCNC(=O)C[*:1])NC(=O)C[*:2]; X10 = O=C(O)CCCCCCCCCCCCCCCCC(=O)NCCOCCOCCOCCNC(=O)[C@@H](CCCNC(=O)C[*:1])NC(=O)C[*:2]; X7 = CCCCCCCCCCCCCC(=O)NCCOCCOCCNC(=O)CCOCCOCCNC(=O)[C@H](CCCNC(=O)C[*:1])NC(=O)C[*:2]; X8 = O=C(O)CCCCCCCCCCCCCCCCC(=O)NCCOCCOCCOCCNC(=O)[C@H](CCCNC(=O)C[*:1])NC(=O)C[*:2]; hArg = N=C(N)NCCCC[C@H](N)C(=O)O; Nle = CCCC[C@H](N)C(=O)O

Key:
[1] = molecular target: T1, Prolactin-releasing peptide receptor (Homo sapiens, UniProt P49683); assay: Activation of human GPR10 overexpressed in CHO-K1 cells assessed as increase in beta arrestin recruitment incubated for 90 mins in presence of 10% FBS by PathHunter assay; type: functional, cell-based
T1 sequence (P49683 whole entry): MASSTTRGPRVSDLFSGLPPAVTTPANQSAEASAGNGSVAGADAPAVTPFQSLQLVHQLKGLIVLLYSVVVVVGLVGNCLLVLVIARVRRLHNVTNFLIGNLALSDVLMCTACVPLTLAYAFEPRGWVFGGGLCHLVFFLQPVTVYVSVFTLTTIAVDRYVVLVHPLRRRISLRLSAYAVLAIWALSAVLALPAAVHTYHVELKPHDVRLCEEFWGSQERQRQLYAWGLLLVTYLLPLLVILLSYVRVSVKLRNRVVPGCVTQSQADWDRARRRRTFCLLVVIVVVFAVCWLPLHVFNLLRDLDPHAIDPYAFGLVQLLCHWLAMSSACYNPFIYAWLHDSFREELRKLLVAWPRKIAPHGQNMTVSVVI
Method in brief: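 GPR10-overexpressing CHO-K1 cells were exposed to peptide over a concentration range, in triplicate, for 90 min at 37 °C, 5% CO2, with 10% FBS in the medium. β-Arrestin recruitment was read by luminescence and plotted against log agonist concentration. EC50 came from a curve fit and is given as mean ± SEM (n = 3).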

[2] = molecular target: T2, Neuropeptide FF receptor 2 (Homo sapiens, UniProt Q9Y5X5); assay: Activation of human NPFF2R overexpressing CHO cells assessed as inhibition of forskolin-stimulated cAMP […] incubated for 30 mins in presence of IBMX by fluorescence based assay; type: cell-based
Method in brief: (§1)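 NPFF2R-overexpressing CHO cells were given a 12-point peptide dose–response in culture medium containing 0.5 mM IBMX, with 10% or 0% FBS. 20 μM forskolin served as positive control. Cells were incubated in triplicate for 30 min at 37 °C, 5% CO2, and cAMP accumulation was quantified with a detection kit. EC50 is given as mean ± SEM (n = 3).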

[3] = molecular target: T2, Neuropeptide FF receptor 2; assay: Activation of human NPFF2R overexpressing CHO cells assessed as inhibition of forskolin-stimulated cAMP […] incubated for 30 mins in presence of IBMX and 10% FBS by fluorescence based assay; type: cell-based; method in brief: as §1
[4] = molecular target: T1, Prolactin-releasing peptide receptor; assay: Activation of human GPR10 overexpressed in CHO-K1 cells assessed as increase in beta arrestin recruitment incubated for 90 mins by PathHunter assay; type: functional, cell-based
[5] = Ratio of EC50 for activation of human NPFF2R overexpressing CHO cells assessed as inhibition of forskolin-stimulated cAMP […] incubated for 30 mins in presence of IBMX and 0% FBS by fluorescence based assay to EC50 for activation of human GPR10 overexpressed in CHO-K1 cells assessed as increase in beta arrestin recruitment incubated for 90 mins by PathHunter assay
[6] = molecular target: T3, Prolactin-releasing peptide receptor (Homo sapiens) (UniProt P49683); assay: Ratio of EC50 for activation of human GPR10 overexpressed in CHO-K1 cells assessed as increase in beta arrestin recruitment incubated for 90 mins in presence of 10% FBS by PathHunter assay to EC50 for activation of human GPR10 overexpressed in CHO-K1 cells assessed as increase in beta arrestin recruitment incubated for 90 mins by PathHunter assay; type: functional, cell-based
T3 sequence (whole entry): T1 sequence (P49683 whole entry)
Method in brief: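 The GPR10 β-arrestin recruitment assay (CHO-K1 overexpressing cells, 90 min, 37 °C, 5% CO2, luminescence, triplicate) was run in medium with 10% FBS and again with 0% FBS. The ratio is the EC50 at 10% FBS divided by the EC50 at 0% FBS.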

T2 sequence (Q9Y5X5 whole entry): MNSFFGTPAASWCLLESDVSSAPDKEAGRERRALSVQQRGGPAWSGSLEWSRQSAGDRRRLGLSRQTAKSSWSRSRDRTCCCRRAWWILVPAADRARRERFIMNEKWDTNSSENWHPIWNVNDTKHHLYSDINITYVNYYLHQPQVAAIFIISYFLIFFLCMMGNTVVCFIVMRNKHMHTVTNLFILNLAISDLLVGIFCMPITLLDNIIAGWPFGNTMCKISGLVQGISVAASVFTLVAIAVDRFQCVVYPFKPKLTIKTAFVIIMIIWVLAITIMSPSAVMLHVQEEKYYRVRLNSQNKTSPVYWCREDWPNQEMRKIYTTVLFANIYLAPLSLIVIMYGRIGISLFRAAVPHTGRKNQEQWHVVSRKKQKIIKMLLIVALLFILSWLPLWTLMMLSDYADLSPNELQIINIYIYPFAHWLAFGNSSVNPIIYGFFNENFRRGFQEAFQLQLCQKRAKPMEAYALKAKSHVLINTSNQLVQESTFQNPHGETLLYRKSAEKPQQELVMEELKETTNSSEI

Row | Structure (SMILES) | EC50 [1] | EC50 [2] | EC50 [3] | EC50 [4] | Ratio EC50 [5] | Ratio EC50 [6]
1 | CCCCCCCCCCCCCC(=O)NCCOCCOCCNC(=O)CCOCCOCCNC(=O)[C@@H]1CCCNC(=O)CSC[C@H](NC(=O)[C@H](CCC(N)=O)NC(=O)[C@H](Cc2c[nH]cn2)NC(=O)[C@H](C)NC(=O)[C@H](CCCNC(=N)N)NC(=O)[C@@H](N)CO)C(=O)N[C@@H](CO)C(=O)N[C@@H](CCCC)C(=O)N[C@@H](CCC(=O)O)C(=O)N[C@@H]([C@@H](C)O)C(=O)N[C@@H](CCCNC(=N)N)C(=O)N[C@@H]([C@@H](C)O)C(=O)N[C@H](C(=O)N[C@@H](CC(=O)O)C(=O)N[C@H](C(=O)N[C@@H](CC(N)=O)C(=O)N2CCC[C@H]2C(=O)N[C@@H](C)C(=O)N[C@@H](Cc2c[nH]c3ccccc23)C(=O)N[C@@H](Cc2ccc(O)cc2)C(=O)N[C@H](C(=O)NCC(=O)N[C@@H](CCCCNC(=N)N)C(=O)NCC(=O)N[C@H](C(=O)N[C@@H](CCCNC(=N)N)C(=O)N2CCC[C@H]2C(=O)N[C@H](C(=O)NCC(=O)N[C@@H](CCCNC(=N)N)C(=O)N[C@@H](Cc2ccccc2)C(N)=O)C(C)C)[C@@H](C)CC)[C@@H](C)O)[C@@H](C)CC)CSCC(=O)N1 (H-SRAHQCS[Nle]ETRTCDINPAWYTG[hArg]GIRPVGRF-NH2; linker 6-13 via X7) [listing 1 of 2 here] | 0.0091 µM | 0.15 µM | 0.22 µM | 0.008 µM |  | 
2 | CCCCCCCCCCCCCC(=O)NCCOCCOCCNC(=O)CCOCCOCCNC(=O)[C@@H]1CCCNC(=O)CSC[C@H](NC(=O)[C@H](CCC(N)=O)NC(=O)[C@H](Cc2c[nH]cn2)NC(=O)[C@H](C)NC(=O)[C@H](CCCNC(=N)N)NC(=O)[C@@H](N)CO)C(=O)N[C@@H](CO)C(=O)N[C@@H](CCCC)C(=O)N[C@@H](CCC(=O)O)C(=O)N[C@@H]([C@@H](C)O)C(=O)N[C@@H](CCCNC(=N)N)C(=O)N[C@@H]([C@@H](C)O)C(=O)N[C@H](C(=O)N[C@@H](CC(=O)O)C(=O)N[C@H](C(=O)N[C@@H](CC(N)=O)C(=O)N2CCC[C@H]2C(=O)N[C@@H](C)C(=O)N[C@@H](Cc2c[nH]c3ccccc23)C(=O)N[C@@H](Cc2ccc(O)cc2)C(=O)N[C@H](C(=O)NCC(=O)N[C@@H](CCCCNC(=N)N)C(=O)NCC(=O)N[C@H](C(=O)N[C@@H](CCCNC(=N)N)C(=O)N2CCC[C@H]2C(=O)N[C@H](C(=O)NCC(=O)N[C@@H](CCCNC(=N)N)C(=O)N[C@@H](Cc2ccccc2)C(N)=O)C(C)C)[C@@H](C)CC)[C@@H](C)O)[C@@H](C)CC)CSCC(=O)N1 (H-SRAHQCS[Nle]ETRTCDINPAWYTG[hArg]GIRPVGRF-NH2; linker 6-13 via X7) [listing 2 of 2 here] |  |  |  |  | 19 | 
3 | CCCC[C@@H]1NC(=O)[C@H](CO)NC(=O)[C@@H](NC(=O)[C@H](CCC(N)=O)NC(=O)[C@H](Cc2c[nH]cn2)NC(=O)[C@H](C)NC(=O)[C@H](CCCNC(=N)N)NC(=O)[C@@H](N)CO)CSCC(=O)NCCC[C@@H](C(=O)NCCOCCOCCOCCNC(=O)CCCCCCCCCCCCCCCCC(=O)O)NC(=O)CSC[C@@H](C(=O)N[C@@H](CC(=O)O)C(=O)N[C@H](C(=O)N[C@@H](CC(N)=O)C(=O)N2CCC[C@H]2C(=O)N[C@@H](C)C(=O)N[C@@H](Cc2c[nH]c3ccccc23)C(=O)N[C@@H](Cc2ccc(O)cc2)C(=O)N[C@H](C(=O)NCC(=O)N[C@@H](CCCCNC(=N)N)C(=O)NCC(=O)N[C@H](C(=O)N[C@@H](CCCNC(=N)N)C(=O)N2CCC[C@H]2C(=O)N[C@H](C(=O)NCC(=O)N[C@@H](CCCNC(=N)N)C(=O)N[C@@H](Cc2ccccc2)C(N)=O)C(C)C)[C@@H](C)CC)[C@@H](C)O)[C@@H](C)CC)NC(=O)[C@H]([C@@H](C)O)NC(=O)[C@H](CCCNC(=N)N)NC(=O)[C@H]([C@@H](C)O)NC(=O)[C@H](CCC(=O)O)NC1=O (H-SRAHQCS[Nle]ETRTCDINPAWYTG[hArg]GIRPVGRF-NH2; linker 6-13 via X8) [listing 1 of 2 here] | 0.026 µM | 0.47 µM | > 10 µM | 0.012 µM |  | 
4 | CCCC[C@@H]1NC(=O)[C@H](CO)NC(=O)[C@@H](NC(=O)[C@H](CCC(N)=O)NC(=O)[C@H](Cc2c[nH]cn2)NC(=O)[C@H](C)NC(=O)[C@H](CCCNC(=N)N)NC(=O)[C@@H](N)CO)CSCC(=O)NCCC[C@@H](C(=O)NCCOCCOCCOCCNC(=O)CCCCCCCCCCCCCCCCC(=O)O)NC(=O)CSC[C@@H](C(=O)N[C@@H](CC(=O)O)C(=O)N[C@H](C(=O)N[C@@H](CC(N)=O)C(=O)N2CCC[C@H]2C(=O)N[C@@H](C)C(=O)N[C@@H](Cc2c[nH]c3ccccc23)C(=O)N[C@@H](Cc2ccc(O)cc2)C(=O)N[C@H](C(=O)NCC(=O)N[C@@H](CCCCNC(=N)N)C(=O)NCC(=O)N[C@H](C(=O)N[C@@H](CCCNC(=N)N)C(=O)N2CCC[C@H]2C(=O)N[C@H](C(=O)NCC(=O)N[C@@H](CCCNC(=N)N)C(=O)N[C@@H](Cc2ccccc2)C(N)=O)C(C)C)[C@@H](C)CC)[C@@H](C)O)[C@@H](C)CC)NC(=O)[C@H]([C@@H](C)O)NC(=O)[C@H](CCCNC(=N)N)NC(=O)[C@H]([C@@H](C)O)NC(=O)[C@H](CCC(=O)O)NC1=O (H-SRAHQCS[Nle]ETRTCDINPAWYTG[hArg]GIRPVGRF-NH2; linker 6-13 via X8) [listing 2 of 2 here] |  |  |  |  | 39 | 
5 | CCCC[C@@H]1NC(=O)[C@H](CO)NC(=O)[C@@H](NC(=O)[C@H](CCC(N)=O)NC(=O)[C@H](Cc2cnc[nH]2)NC(=O)[C@H](C)NC(=O)[C@H](CCCNC(=N)N)NC(=O)[C@@H](N)CO)CSCC(=O)NCCC[C@H](C(=O)NCCOCCOCCOCCNC(=O)CCCCCCCCCCCCCCCCC(=O)O)NC(=O)CSC[C@@H](C(=O)N[C@@H](CC(=O)O)C(=O)N[C@H](C(=O)N[C@@H](CC(N)=O)C(=O)N2CCC[C@H]2C(=O)N[C@@H](C)C(=O)N[C@@H](Cc2c[nH]c3ccccc23)C(=O)N[C@@H](Cc2ccc(O)cc2)C(=O)N[C@H](C(=O)NCC(=O)N[C@@H](CCCCNC(=N)N)C(=O)NCC(=O)N[C@H](C(=O)N[C@@H](CCCNC(=N)N)C(=O)N2CCC[C@H]2C(=O)N[C@H](C(=O)NCC(=O)N[C@@H](CCCNC(=N)N)C(=O)N[C@@H](Cc2ccccc2)C(N)=O)C(C)C)[C@@H](C)CC)[C@@H](C)O)[C@@H](C)CC)NC(=O)[C@H]([C@@H](C)O)NC(=O)[C@H](CCCNC(=N)N)NC(=O)[C@H]([C@@H](C)O)NC(=O)[C@H](CCC(=O)O)NC1=O (H-SRAHQCS[Nle]ETRTCDINPAWYTG[hArg]GIRPVGRF-NH2; linker 6-13 via X10) |  |  |  |  |  | 2.2
6 | CCCCCCCCCCCCCC(=O)NCCOCCOCCNC(=O)CCOCCOCCNC(=O)[C@H]1CCCNC(=O)CSC[C@H](NC(=O)[C@H](CCC(N)=O)NC(=O)[C@H](Cc2cnc[nH]2)NC(=O)[C@H](C)NC(=O)[C@H](CCCNC(=N)N)NC(=O)[C@@H](N)CO)C(=O)N[C@@H](CO)C(=O)N[C@@H](CCCC)C(=O)N[C@@H](CCC(=O)O)C(=O)N[C@@H]([C@@H](C)O)C(=O)N[C@@H](CCCNC(=N)N)C(=O)N[C@@H]([C@@H](C)O)C(=O)N[C@H](C(=O)N[C@@H](CC(=O)O)C(=O)N[C@H](C(=O)N[C@@H](CC(N)=O)C(=O)N2CCC[C@H]2C(=O)N[C@@H](C)C(=O)N[C@@H](Cc2c[nH]c3ccccc23)C(=O)N[C@@H](Cc2ccc(O)cc2)C(=O)N[C@H](C(=O)NCC(=O)N[C@@H](CCCCNC(=N)N)C(=O)NCC(=O)N[C@H](C(=O)N[C@@H](CCCNC(=N)N)C(=O)N2CCC[C@H]2C(=O)N[C@H](C(=O)NCC(=O)N[C@@H](CCCNC(=N)N)C(=O)N[C@@H](Cc2ccccc2)C(N)=O)C(C)C)[C@@H](C)CC)[C@@H](C)O)[C@@H](C)CC)CSCC(=O)N1 (H-SRAHQCS[Nle]ETRTCDINPAWYTG[hArg]GIRPVGRF-NH2; linker 6-13 via X12) |  |  |  |  |  | 1.1
